The source of these data is ChEMBL document CHEMBL1135506, “Correlations between cytotoxicity and topography of some 2-arylidenebenzocycloalkanones determined by X-ray crystallography” (J Med Chem, 2002).

For data set [1], the system named is CCRF-CEM. Put plainly: Inhibitory concentration against CEM T-lymphocytes. Type of data set: functional, cell-based. The note with it: Homo sapiens. A digest of the protocol:
(§1)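 Murine L1210 lymphoid leukemia cells, human Molt 4/C8 T-lymphocytes and human CEM T-lymphocytes were tested up to a maximum concentration of 500 µM, and the read-out was IC50 (µM).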

Data set [2] in a line: Inhibitory concentration against proliferation of human Molt 4/C8 cells. Type of data set: functional, cell-based. The note with it: Molt4/C8. A digest of the protocol: as §1
The test system of data set [3] is L1210. Put plainly: Inhibitory activity against L1210 leukemia cells. Format: functional, cell-based. As to conditions: Mus musculus. The gist of the method:
as §1

Data set [4] has as its system P388. Briefly: Inhibitory activity against Murine P388 cells. Format: functional, cell-based. The note with it: Mus musculus.
A short description of data set [5]: Partition coefficient (logP). Format: physicochemical. The note with it: octanol/water.
Data set [6] has as its system L1210. Put plainly: Effect on DNA biosyntheses in leukemia L1210 cells. Format: functional, cell-based. The note with it: Mus musculus. The gist of the method: (§2)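 L1210 cells, ~2 × 10⁵ per well, were exposed to a range of concentrations together with 0.25 µCi of [methyl-³H]deoxythymidine (DNA), [5-³H]uridine (RNA) or [3,4-³H]leucine (protein). They were incubated 20 h at 37 °C. Radioactivity in the trichloroacetic acid-insoluble fraction was then counted by liquid scintillation.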

The test system of data set [7] is L1210. Put plainly: Effect on RNA biosyntheses in leukemia L1210 cells. Format: functional, cell-based. The note with it: Mus musculus. A digest of the protocol: as §2
In data set [8] the test system is L1210. Briefly: Effect on proliferation of leukemia L1210 cells. Format: functional, cell-based. As to conditions: Mus musculus. The gist of the method: as §1
Data set [9] concerns L1210. Put plainly: Effect on protein biosyntheses in leukemia L1210 cells. Type of data set: functional, cell-based. As to conditions: Mus musculus. A digest of the protocol:
as §2

The structures appear in SMILES notation.

Take `O=C1/C(=C/c2ccccc2[N+](=O)[O-])CCc2ccccc21`: the IC50 – broadly, the concentration that gives 50% inhibition – in data set [1] was found to be 7.22 µM; in data set [2], 8.12 µM; in [3], 10.8 µM; in [4] it was 12.6 µM.

`O=C1/C(=C/c2ccccc2Br)Cc2ccccc21`: the IC50 in [1] is 46.8 µM; in [2] it was 95.4 µM; in [3], 64.2 µM; in [4], more than 50 µM.

`O=C1/C(=C/c2ccc(Cl)c(Cl)c2)CCc2ccccc21`: the IC50 in [1] was 9.77 µM; in [2] it was 28.6 µM; in data set [3], 210 µM; in data set [4], 13.1 µM.

Regarding `COc1ccc(/C=C2\CCc3ccccc3C2=O)c(OC)c1`, the IC50 in [1] came out at 1.88 µM; in [2] it was 1.69 µM; in [3], 7.98 µM; in data set [4], 2.61 µM.

In the case of `O=C1/C(=C/c2ccc(Cl)cc2Cl)CCc2ccccc21`, the IC50 in data set [1] amounted to 8.73 µM; in data set [2], 28.4 µM; in [3], 34.4 µM; in data set [4], 17.2 µM.

As to `O=C1/C(=C/c2ccccc2F)CCc2ccccc21`, the IC50 was 20.8 µM in data set [1], 36 µM in [2], 22.8 µM in data set [3] and 21.8 µM in data set [4].

Regarding `Cc1ccccc1/C=C1\CCCc2ccccc2C1=O`, the logP – broadly, a log measure of how a compound divides between an organic and an aqueous phase – in data set [5] is 4.92. For the same molecule, the IC50 in data set [1] was determined as 43.2 µM; in [2], 36.2 µM; in data set [3], 61.2 µM; in data set [4], 15.2 µM.

Turning to `COc1ccccc1/C=C/C(=O)c1ccccc1`, the IC50 in data set [1] amounted to 8.56 µM; in data set [2], 8.45 µM; in data set [3], 64.4 µM; in data set [4] it was 15.9 µM.

`O=C1/C(=C/c2ccccc2Cl)CCCc2ccccc21` gave a logP in [5] of 5.04. Also, the IC50 is 18.4 µM in data set [1], 37.1 µM in data set [2], 42.3 µM in data set [3] and 12.7 µM in data set [4].

With `COc1ccccc1/C=C1\Cc2ccccc2C1=O`, the IC50 in data set [1] amounted to 58.2 µM; in data set [2], 308 µM; in data set [6], 407 µM; in [7], 292 µM; in [8], 170 µM; in [9] it was 167 µM. The IC50 amounted to 170 µM in data set [3] and 28.4 µM in [4].

Turning to `Cc1ccccc1/C=C1\CCc2ccccc2C1=O`, the IC50 in [1] came to 43.2 µM; in data set [2] it was 41.4 µM; in data set [3], 50.2 µM; in data set [4], 17.7 µM.

`COc1ccc(/C=C2\CCCc3ccccc3C2=O)cc1OC`: in [5], the logP stood at 4.13. For the same molecule, the IC50 is 28 µM in data set [1], more than 20 µM in data set [2], more than 100 µM in [3] and 8.19 µM in [4].

Take `O=C1/C(=C/c2ccccc2Br)CCCc2ccccc21`: the logP in data set [5] was 5.04. The IC50 is 32.1 µM in data set [1], 38.4 µM in data set [2], 37 µM in data set [3] and 19.8 µM in [4].

As for `COc1cccc(/C=C2\Cc3ccccc3C2=O)c1OC`, the IC50 in data set [1] was found to be 37.6 µM; in [2], 53 µM; in data set [3], 214 µM; in [4] it was 28.7 µM.

`COc1cccc(/C=C2\CCc3ccccc3C2=O)c1OC`: the IC50 in [1] came to 28.7 µM; in data set [2], 41.3 µM; in data set [3] it was 38.2 µM; in data set [4] it was 12.3 µM.

Take `O=C1/C(=C/c2ccc(Cl)cc2Cl)Cc2ccccc21`: the IC50 in data set [1] is more than 500 µM; in [2], more than 500 µM; in [3], more than 500 µM; in data set [4], more than 50 µM.

For the molecule `O=C(/C=C/c1ccc([N+](=O)[O-])cc1)c1ccccc1`, the IC50 is 13.8 µM in data set [1], 8.32 µM in data set [2], 59.1 µM in data set [3] and 7.58 µM in data set [4].

For the molecule `O=C(/C=C/c1cccc([N+](=O)[O-])c1)c1ccccc1`, the IC50 in data set [1] was found to be 8.9 µM; in data set [2], 8.53 µM; in [3] it was 82.9 µM; in data set [4] it was 15.3 µM.

The molecule `COc1ccccc1/C=C1\CCCc2ccccc2C1=O` came in with a logP in [5] of 4.69. Moreover, the IC50 in [1] amounted to 28.9 µM; in data set [2], 37.1 µM; in data set [3], 46.1 µM; in [4], 18 µM.

As for `COc1cc(/C=C2\Cc3ccccc3C2=O)cc(OC)c1OC`, the concentration for half-maximal inhibition (IC50) is more than 500 µM in data set [1], more than 500 µM in data set [2], more than 500 µM in [3] and more than 50 µM in [4].

Take `COc1cc(/C=C2\CCCc3ccccc3C2=O)cc(OC)c1OC`: the logP in data set [5] was 4.29. Further, the IC50 in data set [1] is 11.7 µM; in [2] it was 23.1 µM; in data set [3] it was 35.8 µM; in data set [4], 8.68 µM.

On to `O=C1/C(=C/c2ccccc2Cl)Cc2ccccc21`, for which the concentration for half-maximal inhibition (IC50) in [1] turned out to be 57 µM; in data set [2], 128 µM; in data set [3], 152 µM; in data set [4] it was 26.5 µM.

For the molecule `COc1ccc(/C=C2\Cc3ccccc3C2=O)cc1OC`, the IC50 in data set [1] is 286 µM; in data set [2] it was 468 µM; in [3], 264 µM; in data set [4], 23.9 µM.

On to `O=C1/C(=C/c2ccc(Cl)cc2Cl)CCCc2ccccc21`, for which, in [5], the lipophilicity (logP) came out at 5.65. Besides, the half-inhibitory concentration (IC50) in data set [1] was 407 µM; in data set [2] it was more than 500 µM; in data set [3] it was more than 500 µM; in data set [4] it was 14 µM.

As to `O=C1/C(=C/c2ccccc2F)Cc2ccccc21`, the IC50 in data set [1] is 47.1 µM; in data set [2], 54.2 µM; in data set [3], 150 µM; in [4], 31.7 µM.

Turning to `Cc1ccccc1/C=C1\Cc2ccccc2C1=O`, the IC50 in data set [1] amounted to 56.5 µM; in data set [2] it was 154 µM; in [3], 208 µM; in data set [4], 23.9 µM.

For `COc1cccc(/C=C/C(=O)c2ccccc2)c1`, the IC50 in [1] was 8.55 µM; in data set [2] it was 7.94 µM; in data set [3], 45.1 µM; in [4], 9.75 µM.

For the molecule `O=C1/C(=C/c2ccccc2F)CCCc2ccccc21`, in data set [5], the logP came to 4.55. The IC50 in data set [1] turned out to be 28.2 µM; in data set [2], 42.1 µM; in [3] it was 60.4 µM; in data set [4] it was 13.2 µM.

For the molecule `O=C1/C(=C/c2ccccc2Br)CCc2ccccc21`, the IC50 in data set [1] was determined as 25.4 µM; in [2], 36.8 µM; in data set [3], 33.4 µM; in data set [4], 19.7 µM.

Turning to `COc1ccc(/C=C2\CCc3ccccc3C2=O)cc1OC`, the IC50 in data set [1] was found to be 8.56 µM; in data set [2], 11.6 µM; in data set [3], 42 µM; in data set [4], 5.69 µM.

In the case of `COc1cccc(/C=C2\CCCc3ccccc3C2=O)c1OC`, in [5], the logP was determined as 4.54. For the same molecule, the IC50 in data set [1] was 142 µM; in data set [2] it was more than 500 µM; in data set [3] it was more than 500 µM; in [4], 8.58 µM.

Molecule `O=C1/C(=C/c2ccc(Cl)c(Cl)c2)CCCc2ccccc21` gave a logP in [5] of 5.71. The IC50 came to 11.8 µM in data set [1], 18.2 µM in data set [2], 45.7 µM in [3] and 12.2 µM in [4].

`O=C1/C(=C/c2ccccc2[N+](=O)[O-])CCCc2ccccc21`: the logP in data set [5] was determined as 4.07. The IC50 in data set [1] came to 16.2 µM; in data set [2] it was 40 µM; in [3], 47 µM; in data set [4], 36.5 µM.

Take `O=C1/C(=C/c2ccccc2Cl)CCc2ccccc21`: the IC50 in [1] was 8.8 µM; in data set [2], 29.6 µM; in [3], 30 µM; in data set [4] it was 17.5 µM.

In the case of `COc1cc(/C=C2\CCc3ccccc3C2=O)cc(OC)c1OC`, the IC50 in [1] is 7.04 µM; in [2] it was 8.28 µM; in data set [3] it was 31.2 µM; in [4], 6.72 µM.

As for `COc1ccc(/C=C2\Cc3ccccc3C2=O)c(OC)c1`, the IC50 in [1] is 87.1 µM; in data set [2] it was 48.5 µM; in data set [3], 14 µM; in data set [4], 13 µM.

With `O=C1/C(=C/c2ccccc2[N+](=O)[O-])Cc2ccccc21`, the IC50 is 3.53 µM in data set [1]; 2.54 µM in data set [2]; 14.7 µM in data set [6]; 11.7 µM in data set [7]; 7.61 µM in data set [8]; 17.2 µM in [9]. The figures for the IC50 in data set [3] and in [4] were 7.61 µM and 0.74 µM, respectively.

`O=C(/C=C/c1ccccc1[N+](=O)[O-])c1ccccc1`: the IC50 was determined as 8.6 µM in data set [1], 8.38 µM in [2], 30.4 µM in data set [3] and 3.74 µM in data set [4].

Turning to `O=C1/C(=C/c2ccc(Cl)c(Cl)c2)Cc2ccccc21`, the IC50 in data set [1] is 397 µM; in data set [2] it was more than 500 µM; in data set [3], more than 500 µM; in [4] it was 25 µM.

As to `COc1ccccc1/C=C1\CCc2ccccc2C1=O`, the IC50 in data set [1] was found to be 12.6 µM; in data set [2], 31.3 µM; in data set [3], 40.5 µM; in data set [4], 17.5 µM.

On to `COc1ccc(/C=C2\CCCc3ccccc3C2=O)c(OC)c1`, for which, in data set [5], the logP was 5.01. Besides, the IC50 came out at 48.4 µM in data set [1], 71.4 µM in data set [2], 12.4 µM in data set [3] and 7.82 µM in data set [4].

In the case of `N[C@@H](Cc1ccc(N(CCCl)CCCl)cc1)C(=O)O`, the IC50 in [6] and in data set [7] was more than 100 µM throughout.

On to `COc1ccc(/C=C/C(=O)c2ccccc2)cc1` [4-METHOXY CHALCONE], for which the IC50 is 33.5 µM in data set [1], 30 µM in data set [2], 50.4 µM in [3] and 10.6 µM in [4].
